Data set [1] can be described thus: Biodistribution in kidney mouse xenografted with human PC-3 cells incubated for 24 hrs by LC-HRMS. It is filed as ADME, organism-based. Conditions: in vivo. The procedure, abridged:
(§1)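 Mice bearing s.c. PC-3 tumours given a single i.p. dose of 2 mg/kg; 3 mice per time point, sampled at 1, 6 and 24 h. Blood, tumour, liver, kidneys, heart, lungs and pancreas pooled per group and homogenised in water (1:2 w/v); supernatants analysed for MMAE by LC-HRMS; expressed as %ID/g.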
In general terms: Xenograft models place foreign cells or tissue in a host animal.

Data set [2] can be described thus: Cytotoxicity against human PC-3 cells assessed as inhibition of cell growth incubated for 72 hrs and followed by treated with compound continued incubation for further 72 hrs (double treatment) after retreatment of compound by CellTiter 96 aqueous assay. It is filed as toxicity, cell-based. The gist of the method: (§2)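 PC-3 or MDA-MB-231 cells were treated the day after seeding with serial dilutions, from 2000 nM for conjugates and 100 nM for MMAE, for 72 h. Then the assay was stopped, or run 72 h more after a medium change (single) or re-treatment (double). Controls got 0.05 % DMSO. Read-out was MTS absorbance at 490 nm after 90 min. IC50 by non-linear regression; ≥2 experiments, triplicates.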

Data set [3] in a line: Cytotoxicity against human MDA-MB-231 cells assessed as inhibition of cell growth incubated with compound for 72 hrs followed by further incubated for 72 hrs (single treatment) by CellTiter 96 aqueous assay. Type of data set: toxicity, cell-based. The gist of the method: as §2
A short description of data set [4]: Cytotoxicity against human PC-3 cells assessed as inhibition of cell growth incubated for 72 hrs by CellTiter 96 aqueous assay. It is filed as toxicity, cell-based. The gist of the method: as §2
A short description of data set [5]: Cytotoxicity against human MDA-MB-231 cells assessed as inhibition of cell growth incubated for 72 hrs and followed by treated with compound continued incubation for further 72 hrs (double treatment) after retreatment of compound by CellTiter 96 aqueous assay. It is filed as toxicity, cell-based. The gist of the method:
as §2

The nature of data set [6]: Biodistribution in mouse pancreas xenografted with human PC-3 cells assessed as parent compound by LC-HRMS. Type of data set: ADME, organism-based. To be noted: in vivo. The gist of the method: as §1
The nature of data set [7]: Biodistribution in mouse pancreas xenografted with human PC-3 cells by LC-HRMS relative to control. Type of data set: ADME, organism-based. Conditions: in vivo.
Data set [8] is described as follows: Cytotoxicity against human cells MDA-MB-231 assessed as inhibition of cell growth incubated for 72 hrs by CellTiter 96 aqueous assay. It is filed as toxicity, cell-based. Conditions: MDA-MB-231 cells. The procedure, abridged: as §2
The nature of data set [9]: Biodistribution in mouse xenografted with human PC-3 cells assessed as tumour environment incubated for 24 hrs by LC-HRMS. It is filed as ADME, organism-based, Neoplasm. Conditions: in vivo. The procedure, abridged:
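Mice bearing PC-3 xenografts received a single 2 mg/kg i.p. dose. Blood, tumour, liver, kidneys, heart, lungs and pancreas were collected at 1, 6 and 24 h and pooled per group. Tissues were homogenised in water (1:2 w/v) and centrifuged. Released MMAE was measured by LC-HRMS and expressed as %ID/g (n = 3).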

The subject of data set [10] is PC-3. As to the kind of experiment: Antitumor activity against human PC-3 cells xenografted with mouse assessed as median survival days at 1 mg/kg, ip (reference value: 33 days).
Data set [11] deals with PC-3. As to the kind of experiment: Antitumor activity against human PC-3 cells xenografted in mouse assessed as median survival day at 1 mg/kg, ip administration for 33 days. To be noted: time 33 day. Type of data set: functional.
Data set [12] can be described thus: Cytotoxicity against human PC-3 cells assessed as inhibition of cell growth incubated with compound for 72 hrs followed by further incubated for 72 hrs (single treatment) by CellTiter 96 aqueous assay. It is filed as toxicity, cell-based. The procedure, abridged:
as §2

A short description of data set [13]: Biodistribution in liver of mouse xenografted with human PC-3 cells incubated for 24 hrs by LC-HRMS. To be noted: in vivo. It is filed as ADME, organism-based. The gist of the method:
as §1

Data set [14] deals with PC-3. As to the kind of experiment: Antitumor activity against human PC-3 cells xenografted in mouse assessed as reduction in tumour volume relative to control. It is filed as functional. Details: scale not given: the % may be the effect or the level left. The procedure, abridged: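 Acute study in mice bearing subcutaneous PC-3 tumours. Single i.p. dose (0.1 mL) 9 days after inoculation, at a mean tumour volume of 62 mm³. Eight per group, randomized. Conjugates at 2 mg/kg MMAE-content, free MMAE at 1 mg/kg, in 5 % DMSO in water; solvent controls. Calliper volume V = ab²×π/6. Sacrifice at 20 % weight loss or 2000 mm³.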

The nature of data set [15]: Metabolic stability in mouse plasma assessed as half life at 5 uM measured upto 24 hrs by LC-HRMS analysis. It is filed as ADME, cell-free. The gist of the method:
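Conjugates at 5 μM were incubated in human or mouse plasma at 37 °C, in duplicate. Samples were taken at t0, 0.25, 0.5, 1, 2, 4 and 24 h and quenched with 1 % formic acid in MeCN (2× volume). After centrifugation (14000 rpm, 4 °C), supernatants were diluted 1:1 with water and analysed by LC-HRMS.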

Data set [16] concerns the target T1, Gastrin-releasing peptide receptor (Homo sapiens, UniProt P30550). As to the kind of experiment: Displacement of 125 I- [Tyr4] from bombesin receptor 2 in human PC-3 cells assessed as inhibition by radioligand displacement assay. Type of data set: cell-based. The gist of the method: (§3)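 Competition binding on membrane preparations from PC-3 or MDA-MB-231 cells against ¹²⁵I-[Tyr⁴]-bombesin, with conjugates at 10 μM–10 pM. IC50 was taken as the concentration giving 50 % inhibition of tracer binding.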

In data set [17] the target is T1, Gastrin-releasing peptide receptor. As to the kind of experiment: Displacement of 125 I- [Tyr4] from bombesin receptor 2 in human MDA-MB-231 cells assessed as inhibition by radioligand displacement assay. Type of data set: cell-based. The procedure, abridged:
as §3
(In general: In a radioligand displacement assay an active substance lowers the binding of a labelled ligand.)

A short description of data set [18]: Toxicity in mouse xenografted with human PC-3 cells assessed as skin rash at 0.5 mg/kg, ip administered upto 23 days. To be noted: in vivo, 552 h.
Data set [19] is described as follows: Toxicity in mouse xenografted with human PC-3 cells assessed as body weight loss at 1 mg/kg, ip administered relative to control. Type of data set: organism-based. Conditions: in vivo, 2 mg/kg, in the assay text read “2 mg/kg” for “1 mg/kg”. The procedure, abridged: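 Toxicity in mice bearing subcutaneous PC-3 tumours after a single i.p. dose 9 days post-inoculation. Free drug at 1 mg/kg, conjugates at 2 mg/kg MMAE-content, in 5 % DMSO in water; solvent controls; eight per group. Body weight followed periodically. Endpoint at 20 % weight loss; behaviour (activity, coat, stool, paleness) also scored.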

Data set [20] concerns PC-3. As to the kind of experiment: Antitumor activity against human PC-3 cells xenografted with mouse assessed as median survival days at 2 mg/kg, ip (reference value: 33 days).

Each structure is given as a SMILES string. Square brackets hold non-standard residues; d marks the D form. Peptide text beside a SMILES is read from it. * marks the point of attachment. Dolaproine = CO[C@@H]([C@@H]1CCCN1)[C@@H](C)C(=O)O; Dil = CC[C@H](C)[C@H](NC)[C@@H](CC(=O)O)OC; X3 = C[C@@H](N*)[C@@H](O)c1ccccc1; NMeV = CN[C@H](C(=O)O)C(C)C Where only a bound is given, the exact number is not on record here.

Results on two compounds are retold here after ChEMBL document CHEMBL6071141, “In vitro and in vivo evaluation of Bombesin-MMAE conjugates for targeted tumour therapy” (Eur J Med Chem, 2024).

T1 sequence (P30550 whole entry): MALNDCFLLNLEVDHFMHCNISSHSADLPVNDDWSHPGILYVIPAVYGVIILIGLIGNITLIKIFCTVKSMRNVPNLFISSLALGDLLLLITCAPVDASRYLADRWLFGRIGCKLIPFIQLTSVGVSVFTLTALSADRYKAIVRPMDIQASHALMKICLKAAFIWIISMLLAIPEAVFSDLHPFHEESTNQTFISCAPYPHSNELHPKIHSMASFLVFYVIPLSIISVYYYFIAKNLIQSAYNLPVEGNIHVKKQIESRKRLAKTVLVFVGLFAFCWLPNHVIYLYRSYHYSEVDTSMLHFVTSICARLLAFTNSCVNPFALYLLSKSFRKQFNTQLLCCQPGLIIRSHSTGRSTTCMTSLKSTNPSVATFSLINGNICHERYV

As for `CC[C@H](C)[C@@H]([C@@H](CC(=O)N1CCC[C@H]1[C@H](OC)[C@@H](C)C(=O)N[C@H](C)[C@@H](O)c1ccccc1)OC)N(C)C(=O)[C@@H](NC(=O)[C@@H](NC)C(C)C)C(C)C` (H-[NMeV]V[Dil][Dolaproine]-X3), the Drug uptake result is reported as “Active” in [1]; 10.1% in [6]; 3.55% in data set [7]; “Active” in [9]; “Active” in data set [13]. Besides, the IC50 at 144 h in data set [2] came to 0.3 nM; in data set [3], 0.2 nM; in data set [5] it was 0.2 nM; in data set [12], 0.4 nM. In addition, the figures for the IC50 at 72 h in data set [4] and in data set [8] were 3.4 nM and 10.1 nM, respectively. Further, the Survival in [10] and in data set [11] was 24.5 days each time. In addition, in data set [14], the Activity is reported as 15.9%.

Take `CC[C@H](C)[C@@H]([C@@H](CC(=O)N1CCC[C@H]1[C@H](OC)[C@@H](C)C(=O)N[C@H](C)[C@@H](O)c1ccccc1)OC)N(C)C(=O)[C@@H](NC(=O)[C@H](C(C)C)N(C)C(=O)OCc1ccc(NC(=O)[C@H](CCCNC(N)=O)NC(=O)CNC(=O)[C@@H](CCC(=O)O)NC(=O)CCCCCN2C(=O)CC(SC[C@H](NC(C)=O)C(=O)NCCOCCOCCOCCOCCC(=O)N[C@H](Cc3ccccc3)C(=O)N[C@@H](CCC(N)=O)C(=O)N[C@@H](CC3=CNC4C=CC=CC34)C(=O)N[C@@H](C)C(=O)N[C@H](C(=O)NCC(=O)N[C@@H](Cc3c[nH]cn3)C(=O)N[C@@H](CC(C)C)[C@@H](O)CC(=O)N[C@@H](CC(C)C)C(N)=O)C(C)C)C2=O)cc1)C(C)C` (stereo partly drawn): the half-life at 5 µM in data set [15] was 7.2 h. For the same compound, the IC50 worked out at 68.3 nM in [16] and 72.9 nM in data set [17]. Further, the IC50 at 144 h is 83.5 nM in data set [2], 164 nM in data set [3], 131 nM in [5] and 110 nM in data set [12]. Moreover, the results for the Activity result in data set [18], in data set [19] and in [14] were “Toxic”, below 20% and 26.3%, respectively. Further, the IC50 at 72 h came to 428 nM in [4] and 885 nM in [8]. Also, the Drug uptake result in [9] is reported as “Active”. Besides, in data set [20], the Survival was found to be 42 days.

In general, IC50 refers to the concentration that inhibits the measured activity by half. Usually half-life stands for the time needed for the level to fall by half in the phase considered.
